Experimental data: ChEMBL document CHEMBL1155976, “Synthesis and preliminary pharmacological evaluation of imidazo[2,1-f]purine-2,4-dione derivatives” (Eur J Med Chem, 2009)
pKi: −log10 of the molar value. Calls of active or inactive are those of the source. The rule behind the calls is not given here.

Experiments:
Mus musculus [1] = assay: Agonist activity at 5HT1A receptor in Swiss albino mouse assessed as decrease in rectal temperature at 10 mg/kg, ip after 120 mins; type: functional, organism-based; set-up: dose 10 mg/kg
In short: (§1)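 Male Albino Swiss mice (24–28 g), free food and water, room at 20 ± 1 °C; test agent suspended in 1% aqueous Tween 80, given ip at 10 ml/kg. Rectal temperature read with a thermometer at 30, 60, 90 and 120 min after dosing. Result expressed as Δt from basal temperature taken at the start; six to ten animals per group, each used once.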

Mus musculus [2] = assay: Agonist activity at 5HT1A receptor in Swiss albino mouse assessed as decrease in rectal temperature at 5 mg/kg, ip after 120 mins; type: functional, organism-based; set-up: dose 5 mg/kg; in short: as §1
Mus musculus [3] = assay: Agonist activity at 5HT1A receptor in Swiss albino mouse assessed as decrease in rectal temperature at 10 mg/kg, ip after 30 mins in presence of WAY 100635 administered 15 mins before drug challenge; type: functional, organism-based; set-up: dose 10 mg/kg
In short: (§2)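 Male Albino Swiss mice (24–28 g). WAY 100635 (0.1 mg/kg, sc, in distilled water) given 15 min before test agent (ip, suspended in 1% Tween 80, 10 ml/kg). Rectal temperature recorded 30 and 60 min after test agent injection. Expressed as Δt versus basal temperature at the start of the experiment.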

[4] = target: 5-hydroxytryptamine receptor 2A (Rattus norvegicus, UniProt P14842); assay: Displacement of [3H]ketanserin from 5HT2A receptor in rat cerebral cortex after 20 mins by liquid scintillation counting; type: tissue-based
In short: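 Rat cerebral cortex homogenised in 50 mM Tris-HCl pH 7.7, spun at 32000 × g, preincubated 10 min at 37 °C, resuspended in 50 volumes. Incubated with 0.6 nM [3H]-ketanserin and test agent (10^-10 to 10^-4 M) at 37 °C for 20 min; mianserin as displacer. GF/B filtration, scintillation counting; Ki from ≥3 experiments, 10 concentrations in triplicate.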

Mus musculus [5] = assay: Agonist activity at 5HT1A receptor in Swiss albino mouse assessed as decrease in rectal temperature at 10 mg/kg, ip after 90 mins; type: functional, organism-based; set-up: dose 10 mg/kg; in short: as §1
Mus musculus [6] = assay: Agonist activity at 5HT1A receptor in Swiss albino mouse assessed as decrease in rectal temperature at 10 mg/kg, ip after 60 mins; type: functional, organism-based; set-up: dose 10 mg/kg; in short: as §1
Mus musculus [7] = assay: Agonist activity at 5HT1A receptor in Swiss albino mouse assessed as decrease in rectal temperature at 5 mg/kg, ip after 30 mins; type: functional, organism-based; set-up: dose 5 mg/kg; in short: as §1
Rattus norvegicus [8] = assay: Behavioral activity in Wistar rat assessed as induction of lower lip retraction at 10 to 20 mg/kg, ip; type: functional, organism-based
In short: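 Male Wistar rats (290–310 g); agent ip in 1% Tween 80 at 2 ml/kg. Rats housed singly in cages and scored 15, 30 and 45 min after dosing: 0 = lower incisors not visible, 0.5 = partly, 1 = fully visible. Maximum total score 3 per rat.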

Mus musculus [9] = assay: Agonist activity at 5HT1A receptor in Swiss albino mouse assessed as decrease in rectal temperature at 10 mg/kg, ip after 60 mins in presence of WAY 100635 administered 15 mins before drug challenge; type: functional, organism-based; set-up: dose 10 mg/kg; in short: as §2
Mus musculus [10] = assay: Agonist activity at 5HT1A receptor in Swiss albino mouse assessed as decrease in rectal temperature at 5 mg/kg, ip after 90 mins; type: functional, organism-based; set-up: dose 5 mg/kg; in short: as §1
Mus musculus [11] = assay: Agonist activity at 5HT1A receptor in Swiss albino mouse assessed as decrease in rectal temperature at 5 mg/kg, ip after 60 mins; type: functional, organism-based; set-up: dose 5 mg/kg; in short: as §1
Mus musculus [12] = assay: Agonist activity at 5HT1A receptor in ip dosed Swiss albino mouse assessed as decrease in rectal temperature; type: functional, organism-based; in short: as §1
D(2) dopamine receptor = D(2) dopamine receptor (Rattus norvegicus, UniProt P61169); assay: Displacement of [3H]spiperone from dopamine D2 receptor in rat striatum membrane after 30 mins by liquid scintillation counting; type: cell membranes
In short: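 Rat striatum homogenised in 50 mM potassium phosphate pH 7.4 and spun twice at 20000 × g. Membranes (3 mg wet weight) incubated with 1 nM [3H]-spiperone and test agent in 0.5 ml for 30 min at 37 °C. Nonspecific binding with (+)butaclamol. GF/B filtration, two washes with ice-cold buffer, scintillation counting; Ki from ≥3 experiments, 10 concentrations in triplicate.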

Mus musculus [13] = assay: Agonist activity at 5HT1A receptor in Swiss albino mouse assessed as decrease in rectal temperature at 10 mg/kg, ip after 30 mins; type: functional, organism-based; set-up: dose 10 mg/kg; in short: as §1
[14] = target: T1, 5-hydroxytryptamine receptor 1A (Rattus norvegicus, UniProt P19327); assay: Displacement of [3H]8-OH-DPAT from 5HT1A receptor in rat cerebral cortex after 15 mins by liquid scintillation counting; type: tissue-based
T1 sequence (P19327 whole entry): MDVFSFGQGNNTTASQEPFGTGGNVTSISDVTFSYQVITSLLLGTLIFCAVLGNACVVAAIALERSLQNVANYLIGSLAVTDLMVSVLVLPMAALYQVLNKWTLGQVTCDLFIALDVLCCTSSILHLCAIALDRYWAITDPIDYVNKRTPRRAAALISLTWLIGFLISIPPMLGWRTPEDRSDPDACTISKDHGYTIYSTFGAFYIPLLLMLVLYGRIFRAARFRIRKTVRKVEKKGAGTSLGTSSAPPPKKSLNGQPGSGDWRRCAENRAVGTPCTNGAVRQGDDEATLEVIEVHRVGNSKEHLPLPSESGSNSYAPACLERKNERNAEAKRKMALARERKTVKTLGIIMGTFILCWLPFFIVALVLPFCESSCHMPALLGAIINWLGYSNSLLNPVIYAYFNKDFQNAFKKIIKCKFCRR

Mus musculus [15] = assay: Antidepressant activity in Swiss albino mouse assessed as reduction of immobility time at 30 mg/kg, ip administered 30 mins before test by forced swimming test; type: functional; conditions: route intraperitoneal
In short: (§3)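 Male Albino Swiss mice (24–28 g); agent suspended in 1% aqueous Tween 80, ip 10 ml/kg, 30 min before the test. Total immobility time scored over the last 4 min of a 6-min swim session. n = 8–10 mice per group; mean ± SEM, compared with vehicle.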

Mus musculus [16] = assay: Sedative activity in Swiss albino mouse assessed as reduction on spontaneous locomotor activity at 20 mg/kg, ip administered 30 mins before test measured for 6 mins; type: ADME, organism-based; set-up: dose 20 mg/kg, route intraperitoneal; conditions: in vivo, 0.1 h
In short: (§4)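 Male Albino Swiss mice (24–28 g); agent ip in 1% Tween 80, 30 min before the test. Locomotor activity counted as number of crossings during 6-min and 30-min sessions. n = 8–10 mice per group; mean ± SEM versus vehicle.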

Mus musculus [17] = assay: Sedative activity in Swiss albino mouse assessed as reduction on spontaneous locomotor activity at 10 mg/kg, ip administered 30 mins before test measured for 30 mins; type: ADME, organism-based; set-up: dose 10 mg/kg, route intraperitoneal; conditions: in vivo, 0.5 h
Mus musculus [18] = assay: Sedative activity in Swiss albino mouse assessed as reduction on spontaneous locomotor activity at 20 mg/kg, ip administered 30 mins before test measured for 30 mins; type: ADME, organism-based; set-up: dose 20 mg/kg, route intraperitoneal; conditions: in vivo, 0.5 h; in short: as §4
Mus musculus [19] = assay: Sedative activity in Swiss albino mouse assessed as reduction on spontaneous locomotor activity at 10 mg/kg, ip administered 30 mins before test measured for 6 mins; type: ADME, organism-based; set-up: dose 10 mg/kg, route intraperitoneal; conditions: in vivo, 0.1 h
Mus musculus [20] = assay: Antidepressant activity in Swiss albino mouse assessed as reduction of immobility time at 20 mg/kg, ip administered 30 mins before test by forced swimming test; type: functional; conditions: route intraperitoneal; in short: as §3
Mus musculus [21] = assay: Antidepressant activity in Swiss albino mouse assessed as reduction of immobility time at 10 mg/kg, ip administered 30 mins before test by forced swimming test; type: functional; conditions: route intraperitoneal; in short: as §3
Mus musculus [22] = assay: Sedative activity in Swiss albino mouse assessed as reduction on spontaneous locomotor activity at 30 mg/kg, ip administered 30 mins before test measured for 6 mins; type: ADME, organism-based; set-up: dose 30 mg/kg, route intraperitoneal; conditions: in vivo, 0.1 h; in short: as §4
Mus musculus [23] = assay: Sedative activity in Swiss albino mouse assessed as reduction on spontaneous locomotor activity at 30 mg/kg, ip administered 30 mins before test measured for 30 mins; type: ADME, organism-based; set-up: dose 30 mg/kg, route intraperitoneal; conditions: in vivo, 0.5 h; in short: as §4
Rattus norvegicus [24] = assay: Behavioral activity in Wistar rat assessed as reduction of 8-OH-DPAT-induced lower lip retraction at 10 to 20 mg/kg, ip administered 45 mins before 8-OH-DPAT challenge
Mus musculus [25] = organism: Mus musculus; conditions: Swiss albino, 20 mg/kg
Mus musculus [26] = assay: Anxiolytic activity in Swiss albino mouse assessed as number of punished crossings at 30 mg/kg, ip administered 30 mins before test measured for 60s by four plate test; type: functional; conditions: route intraperitoneal
In short: (§5)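 Male Albino Swiss mice. Box with four metal floor plates separated by 4 mm gaps; 120 V between adjacent plates for 0.5 s delivered on crossing. Mice explored 15 s before testing. Agent (ip, 1% Tween 80) given 30 min before the test. Punished crossings counted; n = 10 mice per group, mean ± SEM.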

Mus musculus [27] = assay: Anxiolytic activity in Swiss albino mouse assessed as number of punished crossings at 20 mg/kg, ip. administered 30 mins before test measured for 60s by four plate test; type: functional; in short: as §5
Mus musculus [28] = organism: Mus musculus; conditions: Swiss albino, 20 mg/kg; remark: listed apart in the source
Mus musculus [29] = organism: Mus musculus; conditions: Swiss albino, 20 mg/kg; remark: listed apart in the source
Mus musculus [30] = organism: Mus musculus; conditions: Swiss albino, 20 mg/kg; remark: listed apart in the source
Mus musculus [31] = organism: Mus musculus; conditions: Swiss albino, 20 mg/kg; remark: listed apart in the source
Mus musculus [32] = organism: Mus musculus; conditions: Swiss albino, 20 mg/kg; remark: listed apart in the source

Sequence of D(2) dopamine receptor (P61169 whole entry): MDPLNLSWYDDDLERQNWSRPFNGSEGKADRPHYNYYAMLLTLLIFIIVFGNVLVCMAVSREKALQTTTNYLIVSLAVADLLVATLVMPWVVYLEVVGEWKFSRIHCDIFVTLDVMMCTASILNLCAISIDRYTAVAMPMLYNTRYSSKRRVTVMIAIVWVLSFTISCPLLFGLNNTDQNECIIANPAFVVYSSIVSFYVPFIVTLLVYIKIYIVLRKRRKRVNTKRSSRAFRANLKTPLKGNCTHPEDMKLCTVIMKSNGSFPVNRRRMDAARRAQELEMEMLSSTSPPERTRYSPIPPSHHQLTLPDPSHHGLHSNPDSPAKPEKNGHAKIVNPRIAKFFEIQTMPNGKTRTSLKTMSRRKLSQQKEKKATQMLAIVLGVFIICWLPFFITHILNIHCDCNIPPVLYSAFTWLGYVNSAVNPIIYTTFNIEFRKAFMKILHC
Sequence of 5-hydroxytryptamine receptor 2A (P14842 whole entry): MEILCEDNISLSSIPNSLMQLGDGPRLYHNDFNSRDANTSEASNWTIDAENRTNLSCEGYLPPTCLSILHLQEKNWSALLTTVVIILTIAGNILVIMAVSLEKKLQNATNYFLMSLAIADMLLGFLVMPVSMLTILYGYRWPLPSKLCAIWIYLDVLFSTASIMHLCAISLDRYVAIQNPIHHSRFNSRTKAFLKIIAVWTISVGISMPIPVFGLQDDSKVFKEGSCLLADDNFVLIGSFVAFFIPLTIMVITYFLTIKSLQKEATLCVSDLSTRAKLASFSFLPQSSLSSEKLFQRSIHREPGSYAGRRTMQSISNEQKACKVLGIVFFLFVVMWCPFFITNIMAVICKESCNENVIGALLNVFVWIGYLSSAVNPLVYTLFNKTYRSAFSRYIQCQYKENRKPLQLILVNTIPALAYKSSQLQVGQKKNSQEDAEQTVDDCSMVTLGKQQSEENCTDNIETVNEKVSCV

Cc1cn2c3c(=O)n(C)c(=O)n(C)c3nc2n1CCCN1CCN(c2cccc(Cl)c2)CC1
deltaT (Mus musculus [1]): -0.1 °C | deltaT (Mus musculus [2]): -0.1 °C | deltaT (Mus musculus [3]): -0.9 °C | pKi [4]: 6.39 | deltaT (Mus musculus [5]): -0.8 °C | deltaT (Mus musculus [6]): -0.7 °C | deltaT (Mus musculus [7]): -0.5 °C | Activity (Rattus norvegicus [8]): inactive | deltaT (Mus musculus [9]): -0.5 °C | deltaT (Mus musculus [10]): -0.5 °C | deltaT (Mus musculus [11]): -0.4 °C | Activity (Mus musculus [12]): Dose-dependent effect | pKi (D(2) dopamine receptor): 6.12 | deltaT (Mus musculus [13]): -1 °C | pKi [14]: 7.77

CN(C)CCCN1c2ccccc2CCc2ccccc21 [IMIPRAMINE]
Activity (Mus musculus [15]): 76.4 s | Activity (Mus musculus [16]): 314.9 | Activity (Mus musculus [17]): 876.8 | Activity (Mus musculus [18]): 625.3 | Activity (Mus musculus [19]): 338 | Activity (Mus musculus [20]): 107.8 s | Activity (Mus musculus [21]): 149.1 s | Activity (Mus musculus [22]): 300.9 | Activity (Mus musculus [23]): 602.3

Cn1c(=O)c2c(nc3n(CCCN4CCN(c5cccc(Cl)c5)CC4)c(-c4ccccc4)cn23)n(C)c1=O
pKi [4]: < 6.00

COc1ccccc1N1CCN(CCN(C(=O)C2CCCCC2)c2ccccn2)CC1
Activity (Rattus norvegicus [24]): Active

Cn1c(=O)c2c(nc3nc(NCCCN4CCN(c5ccccc5)CC4)c(Br)cn32)n(C)c1=O
pKi [4]: 6.53

Cn1c(=O)c2c(nc3n(CCCN4CCN(c5cccc(Cl)c5)CC4)ccn23)n(C)c1=O
pKi [4]: 7.04 | pKi (D(2) dopamine receptor): < 6.00 | pKi [14]: < 6.00

COc1ccccc1N1CCN(CCCn2ccn3c4c(=O)n(C)c(=O)n(C)c4nc23)CC1
Activity (Mus musculus [15]): 101.3 s | Activity (Mus musculus [16]): 353.4 | Activity (Mus musculus [18]): 925.8 | pKi [4]: < 6.00 | deltaT (Mus musculus [25]): -1.1 °C | Activity (Mus musculus [26]): 2.5 | Activity (Mus musculus [20]): 104.8 s | Activity (Mus musculus [21]): 134.2 s | deltaT (Mus musculus [5]): -0.3 °C | Activity (Mus musculus [27]): 2.5 | deltaT (Mus musculus [28]): -1.3 °C | deltaT (Mus musculus [29]): -1 °C | deltaT (Mus musculus [30]): -1.8 °C | deltaT (Mus musculus [31]): -0.5 °C | deltaT (Mus musculus [6]): -0.6 °C | Activity (Mus musculus [22]): 198 | Activity (Mus musculus [23]): 567.6 | Activity (Mus musculus [12]): Dose-dependent effect | pKi (D(2) dopamine receptor): 6.08 | deltaT (Mus musculus [13]): -0.7 °C | deltaT (Mus musculus [32]): -0.9 °C | pKi [14]: 7.60

Cn1c(=O)c2c(nc3n(CCCN4CCN(c5ccccc5)CC4)c(-c4ccccc4)cn23)n(C)c1=O
pKi [4]: 6.09 | pKi (D(2) dopamine receptor): < 6.00 | pKi [14]: 7.02
